Our source for the IC50 and Activity values is ChEMBL document CHEMBL1140653, “Cytostatic activity of novel 4'-aminochalcone-based imides” (Bioorg Med Chem Lett, 2007).

pIC50: −log10 of the molar value.

Data set [1] deals with L1210. The data set is described as follows: Cytotoxicity against mouse L1210 cells. Type of data set: functional, cell-based.
Data set [2] is described as follows: Cytotoxicity against human Molt4/C8 cells. Type of data set: functional, cell-based. To be noted: MOLT-4.
Data set [3] deals with CCRF-CEM. As to the kind of experiment: Cytotoxicity against human CEM cells. Type of data set: functional, cell-based.
In data set [4] the test system is Mus musculus. The data set is described as follows: Mortality in mouse at 300 mg/kg, ip after 4 hrs. Type of data set: ADME, organism-based. More on the design: dose 300 mg/kg, route intraperitoneal. The conditions noted are these: in vivo. The method in brief: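 Mice dosed intraperitoneally at 30, 100 and 300 mg/kg; animals observed for death at 0.5 and 4 h after injection as part of a short-term toxicity screen.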

The test system of data set [5] is Mus musculus. As to the kind of experiment: Neurotoxicity in mouse at 300 mg/kg, ip after 4 hrs by rotating rod method. The format is toxicity, organism-based. On the set-up: dose 300 mg/kg, route intraperitoneal. The conditions noted are these: in vivo. In a few lines: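 Intraperitoneal dosing in mice at 30, 100 and 300 mg/kg. Neurological deficit was scored by the rotating rod procedure at 0.5 and 4 h, with observation for other pathological signs. Results were recorded as animals showing neurotoxicity over total animals at each dose.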

Broadly, the pIC50 is −log10 of the IC50, conventionally taken in molar units. On to `COc1ccc(/C=C/C(=O)c2ccc(N3C(=O)C=CC3=O)cc2)cc1OC`, for which the negative logarithm of the IC50 (pIC50) in data set [1] was 3.80; in data set [2], 3.69; in data set [3], 3.66.

In the case of `O=C(O)c1ccc(/C=C/C(=O)c2ccc(N3C(=O)C=CC3=O)cc2)cc1`, the pIC50 in data set [1] was 3.87; in data set [2] it was 3.75; in data set [3], 3.88. Besides, the Activity entry in data set [4] and in data set [5] was “Toxic” each time.

On to `O=C(/C=C/c1ccc2c(c1)OCO2)c1ccc(N2C(=O)C=CC2=O)cc1`, for which the figures for the pIC50 in data set [1], in data set [2] and in data set [3] were 3.80, 3.67 and 3.59, respectively.

For the molecule `O=C(/C=C/c1ccc(Cl)c(Cl)c1)c1ccc(N2C(=O)C=CC2=O)cc1`, the negative logarithm of the IC50 (pIC50) was 5.19 in data set [1], 5.06 in data set [2] and 5.11 in data set [3].

As to `Cc1ccc(/C=C/C(=O)c2ccc(N3C(=O)C=CC3=O)cc2)cc1`, the results for the pIC50 in data set [1], in data set [2] and in data set [3] were 5.82, 5.62 and 5.39, respectively.

With `COc1ccc(/C=C/C(=O)c2ccc(N3C(=O)C=CC3=O)cc2)cc1`, the pIC50 is 5.01 in data set [1], 5.10 in data set [2] and 5.08 in data set [3]. Further, the Activity entry in data set [5] is “Non-toxic”.

For the molecule `O=C(/C=C/c1ccc([N+](=O)[O-])cc1)c1ccc(N2C(=O)C=CC2=O)cc1`, the negative-log IC50 (pIC50) in data set [1], in data set [2] and in data set [3] was under 3.30 each time.

Regarding `O=C(/C=C/c1ccc(Cl)cc1)c1ccc(N2C(=O)C=CC2=O)cc1`, the negative-log IC50 (pIC50) in data set [1] was 5.14; in data set [2] it was 5.12; in data set [3], 5.12.

With `O=C(/C=C/c1ccccc1)c1ccc(N2C(=O)C=CC2=O)cc1`, the pIC50 in data set [1] is 5.07; in data set [2], 5.02; in data set [3], 5.01.
